Where “and” joins values, the source holds several entries; their conditions need not be identical. Identical values can stand only once.
Legend:
Tubulin (Sus scrofa) = Tubulin (Sus scrofa) (UniProt P02554+P02550); assay: Inhibition of pig brain tubulin polymerization
[1] = Antitumor activity against human […] cells; assay type: functional
How it was run: (§1)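 Run by the NCI in its in vitro disease-oriented screen of about 60 human tumour cell lines. For each line it reports pGI50 (50% net growth inhibition), pTGI (total growth inhibition) and pLC50 (50% net cell death), each as –log molar concentration. Where an effect was not reached within the tested range, the highest tested concentration was used.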

MCF7 [2] = assay: Resistance index, Ratio of GI50 for human multidrug-resistant MCF7 cells to GI50 for human MCF7 cells; assay type: functional
How it was run: (§2)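 Growth inhibition by MTT after 72 h incubation. Resistant sublines: LoVoDoxo and MCF-7 MDR were kept in 0.1 µg/mL doxorubicin; CEMVbl-100 was selected against vinblastine. GI50 given as mean ± SEM of three independent experiments. Resistance index is resistant-line GI50 over parental GI50.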

PC-3 = assay: Antitumor activity against human PC3 cells; assay type: functional; how it was run: as §1
SN12C = assay: Antitumor activity against human SN12C cells; assay type: functional; how it was run: as §1
M14 = assay: Antitumor activity against human M14 cells; assay type: functional; how it was run: as §1
NCI-H460 = assay: Cell viability against human NCI-H460 cells at 10 uM; assay type: functional
DU-145 = assay: Antitumor activity against human DU145 cells; assay type: functional; how it was run: as §1
MCF7 [3] = assay: Growth inhibition of human MCF7 cells after 72 hrs by MTT assay; assay type: functional; conditions: MCF7, 72 h; how it was run: as §2
HCT-116 = assay: Antitumor activity against human HCT116 cells; assay type: functional; how it was run: as §1
786-0 = assay: Antitumor activity against human 786-0 cells; assay type: functional; how it was run: as §1
EKVX = assay: Antitumor activity against human EKVX cells; assay type: functional; how it was run: as §1
SF-539 = assay: Antitumor activity against human SF539 cells; assay type: functional; how it was run: as §1
HCC 2998 = assay: Antitumor activity against human HCC2998 cells; assay type: functional; how it was run: as §1
CAKI-1 = assay: Antitumor activity against human CAKI1 cells; assay type: functional; how it was run: as §1
SK-MEL-2 = assay: Antitumor activity against human SKMEL2 cells; assay type: functional; how it was run: as §1
A498 = assay: Antitumor activity against human A498 cells; assay type: functional; how it was run: as §1
SF-268 = assay: Antitumor activity against human SF268 cells; assay type: functional; how it was run: as §1
HOP-92 = assay: Antitumor activity against human HOP92 cells; assay type: functional; how it was run: as §1
OVCAR-4 = assay: Antitumor activity against human OVCAR4 cells; assay type: functional; how it was run: as §1
CCRF-CEM = assay: Resistance index, Ratio of GI50 for human vinblastine-resistant CEM cells to GI50 for human CEM cells; assay type: functional
SNB-19 = assay: Antitumor activity against human SNB19 cells; assay type: functional; how it was run: as §1
A549 = assay: Antitumor activity against human A549 cells; assay type: functional; how it was run: as §1
SK-MEL-5 = assay: Antitumor activity against human SKMEL5 cells; assay type: functional; how it was run: as §1
MCF7 [4] = assay: Antitumor activity against human MCF7 cells; assay type: functional; how it was run: as §1
OVCAR-3 = assay: Antitumor activity against human OVCAR-3 cells; assay type: functional; how it was run: as §1
HCT-15 = assay: Antitumor activity against human HCT15 cells; assay type: functional; how it was run: as §1
MCF7 [5] = assay: Cell viability against human MCF7 cells at 10 uM; assay type: functional
SK-OV-3 = assay: Antitumor activity against human SKOV3 cells; assay type: functional; how it was run: as §1
IGROV-1 = assay: Antitumor activity against human IGROV1 cells; assay type: functional; how it was run: as §1
SK-MEL-28 = assay: Antitumor activity against human SKMEL28 cells; assay type: functional; how it was run: as §1
NCI-H522 = assay: Antitumor activity against human NCI-H522 cells; assay type: functional; how it was run: as §1
NCI/ADR-RES = assay: Antitumor activity against human NCI/ADR-RES cells; assay type: functional; how it was run: as §1
MDA-MB-435 = assay: Antitumor activity against human MDA-MB-435 cells; assay type: functional; how it was run: as §1
RPMI-8226 = assay: Antitumor activity against human RPMI8226 cells; assay type: functional; how it was run: as §1
SNB-75 = assay: Antitumor activity against human SNB75 cells; assay type: functional; how it was run: as §1
Malme-3M = assay: Antitumor activity against human MALME3M cells; assay type: functional; how it was run: as §1
LOX IMVI = assay: Antitumor activity against human LOXIMVI cells; assay type: functional; how it was run: as §1
COLO 205 = assay: Antitumor activity against human COLO205 cells; assay type: functional; how it was run: as §1
[6] = Antitumor activity against human NCI-H322 cells; assay type: functional; how it was run: as §1
RXF 393 = assay: Antitumor activity against human RXF393 cells; assay type: functional; how it was run: as §1
[7] = read-out: Log LC50 (the source's name) (converted)

Chain of Tubulin (Sus scrofa) (P02550 whole entry, looked up): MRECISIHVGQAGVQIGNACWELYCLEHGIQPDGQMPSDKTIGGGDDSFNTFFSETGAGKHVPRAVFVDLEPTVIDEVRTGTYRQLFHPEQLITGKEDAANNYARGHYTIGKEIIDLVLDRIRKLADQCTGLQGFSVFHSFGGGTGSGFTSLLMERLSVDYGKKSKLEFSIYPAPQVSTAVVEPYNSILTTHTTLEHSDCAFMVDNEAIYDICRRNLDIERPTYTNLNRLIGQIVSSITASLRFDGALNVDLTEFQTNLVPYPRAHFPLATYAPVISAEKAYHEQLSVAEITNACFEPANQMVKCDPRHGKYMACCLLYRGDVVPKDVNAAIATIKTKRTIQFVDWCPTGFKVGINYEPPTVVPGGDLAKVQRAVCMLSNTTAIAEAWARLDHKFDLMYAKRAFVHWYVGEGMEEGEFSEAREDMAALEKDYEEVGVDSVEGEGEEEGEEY
Chain of Tubulin (Sus scrofa) (P02554 whole entry, looked up): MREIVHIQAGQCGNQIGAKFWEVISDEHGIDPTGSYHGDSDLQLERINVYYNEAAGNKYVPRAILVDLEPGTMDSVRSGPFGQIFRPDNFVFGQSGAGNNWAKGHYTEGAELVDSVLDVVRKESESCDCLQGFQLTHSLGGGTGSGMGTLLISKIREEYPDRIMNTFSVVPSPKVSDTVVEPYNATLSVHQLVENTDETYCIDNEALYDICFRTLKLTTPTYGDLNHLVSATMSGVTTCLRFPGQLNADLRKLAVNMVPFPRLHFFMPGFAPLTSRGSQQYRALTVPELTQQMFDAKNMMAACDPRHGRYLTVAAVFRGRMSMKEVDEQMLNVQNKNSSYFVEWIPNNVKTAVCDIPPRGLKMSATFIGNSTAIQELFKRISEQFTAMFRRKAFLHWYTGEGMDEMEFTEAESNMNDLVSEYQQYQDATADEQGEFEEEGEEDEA

`O=c1[nH]c2ccccc2n2cc3ccccc3c12` showed an Activity (Tubulin (Sus scrofa)) of over 10 µM, a GI50 [1] of 0.955 µM and an LC50 [1] of 58.9 µM. It also gave a TGI ([1]; read-out: pTGI (converted)) of 10.2 µM, a RatioGI50 (MCF7 [2]) of 1.6 and a GI50 (PC-3) of 5.75 µM. The LC50 (50% net cell death) (PC-3) was over 100 µM, the TGI (PC-3; read-out: pTGI (converted)) was 28.8 µM and the GI50 (SN12C) was 1.66 µM. For the same compound, the LC50 (SN12C) was 31.6 µM, the TGI (SN12C; read-out: pTGI (converted)) was 6.31 µM and the GI50 (M14) was 6.46 µM. It also gave a CC50 (M14; [7]) of 64.6 µM, a TGI (M14; read-out: pTGI (converted)) of 22.9 µM and an Activity (NCI-H460) of 0%. For the same compound, the GI50 (DU-145) was 7.59 µM and 38 µM, the CC50 (DU-145; Homo sapiens, DU-145, read-out: Log LC50 (the source's name) (converted)) was over 100 µM and the GI50 (MCF7 [3]) was 6.5 µM. The GI50 (HCT-116) was 2.14 µM, the LC50 (HCT-116) was 49 µM and the TGI (HCT-116; read-out: pTGI (converted)) was 12.3 µM. The GI50 (786-0) was 4.27 µM, the CC50 (786-0; [7]) was 55 µM and the TGI (786-0; read-out: pTGI (converted)) was 18.2 µM. The GI50 (EKVX) was 4.79 µM, the LC50 (50% net cell kill) (EKVX) was over 100 µM and the TGI (EKVX; read-out: pTGI (converted)) was 69.2 µM. The GI50 (SF-539) was 5.13 µM, the LC50 (50% net cell kill) (SF-539) was 75.9 µM and the TGI (SF-539; read-out: pTGI (converted)) was 22.4 µM. The GI50 (HCC 2998) was 5.89 µM, the LC50 (HCC 2998) was 57.5 µM and the TGI (HCC 2998; read-out: pTGI (converted)) was 20.9 µM. The GI50 (CAKI-1) was 17.8 µM, the LC50 (CAKI-1) was 70.8 µM and the TGI (CAKI-1; read-out: pTGI (converted)) was 35.5 µM. For the same compound, the GI50 (SK-MEL-2) was 20.4 µM, the LC50 (SK-MEL-2) was 72.4 µM and the TGI (SK-MEL-2; read-out: pTGI (converted)) was 38.9 µM. For the same compound, the GI50 (A498) was 11.2 µM, the CC50 (A498; [7]) was 64.6 µM and the TGI (A498; read-out: pTGI (converted)) was 26.9 µM. For the same compound, the GI50 (SF-268) was 21.4 µM, the CC50 (SF-268; [7]) was over 100 µM and the TGI (SF-268; read-out: pTGI (converted)) was 87.1 µM. It also gave a GI50 (HOP-92) of 3.98 µM, an LC50 (HOP-92) of 51.3 µM and a TGI (HOP-92; read-out: pTGI (converted)) of 18.6 µM. It also gave a GI50 (OVCAR-4) of 7.24 µM, an LC50 (50% net cell kill) (OVCAR-4) of over 100 µM and a TGI (OVCAR-4; read-out: pTGI (converted)) of 89.1 µM. For the same compound, the RatioGI50 (CCRF-CEM) was 0.8, the GI50 (SNB-19) was 8.91 µM and the CC50 (SNB-19; [7]) was over 100 µM. The TGI (SNB-19; read-out: pTGI (converted)) was over 100 µM, the GI50 (A549) was 5.89 µM and the CC50 (A549; [7]) was over 100 µM. For the same compound, the TGI (A549; read-out: pTGI (converted)) was 32.4 µM, the GI50 (SK-MEL-5) was 1.91 µM and the LC50 (SK-MEL-5) was 60.3 µM. The TGI (SK-MEL-5; read-out: pTGI (converted)) was 14.8 µM, the GI50 (MCF7 [4]) was 10.5 µM and the LC50 (50% net cell kill) (MCF7 [4]) was over 100 µM. For the same compound, the TGI (MCF7 [4]; read-out: pTGI (converted)) was over 100 µM, the GI50 (OVCAR-3) was 18.6 µM and the LC50 (50% net cell death) (OVCAR-3) was 72.4 µM. The TGI (OVCAR-3; read-out: pTGI (converted)) was 36.3 µM, the GI50 (HCT-15) was 3.31 µM and the CC50 (HCT-15; [7]) was 93.3 µM. It also gave a TGI (HCT-15; read-out: pTGI (converted)) of 18.6 µM, an Activity (MCF7 [5]) of 6% and a GI50 (SK-OV-3) of 12.3 µM. It also gave an LC50 (50% net cell kill) (SK-OV-3) of over 100 µM, a TGI (SK-OV-3; read-out: pTGI (converted)) of 35.5 µM and a GI50 (IGROV-1) of 10.2 µM. It also gave a CC50 (IGROV-1; [7]) of 63.1 µM, a TGI (IGROV-1; read-out: pTGI (converted)) of 25.7 µM and a GI50 (SK-MEL-28) of 22.4 µM. The CC50 (SK-MEL-28; [7]) was over 100 µM, the TGI (SK-MEL-28; read-out: pTGI (converted)) was over 100 µM and the GI50 (NCI-H522) was 13.8 µM. For the same compound, the CC50 (NCI-H522; [7]) was 75.9 µM, the TGI (NCI-H522; read-out: pTGI (converted)) was 32.4 µM and the GI50 (NCI/ADR-RES) was 6.46 µM. The LC50 (NCI/ADR-RES) was over 100 µM, the TGI (NCI/ADR-RES; read-out: pTGI (converted)) was 32.4 µM and the GI50 (MDA-MB-435) was 16.2 µM. It also gave an LC50 (50% net cell death) (MDA-MB-435) of 58.9 µM, a TGI (MDA-MB-435; read-out: pTGI (converted)) of 30.9 µM and a GI50 (RPMI-8226) of 3.72 µM. The CC50 (RPMI-8226; [7]) was over 100 µM, the TGI (RPMI-8226; read-out: pTGI (converted)) was 22.4 µM and the GI50 (SNB-75) was 13.5 µM and 1.91 µM. It also gave an LC50 (SNB-75; Homo sapiens, SNB-75) of over 100 µM, a TGI (SNB-75; Homo sapiens, SNB-75, read-out: pTGI (converted)) of 74.1 µM and a GI50 (Malme-3M) of 25.1 µM. For the same compound, the CC50 (Malme-3M; [7]) was 85.1 µM, the TGI (Malme-3M; read-out: pTGI (converted)) was 46.8 µM and the GI50 (LOX IMVI) was 3.02 µM. It also gave an LC50 (50% net cell kill) (LOX IMVI) of 85.1 µM, a TGI (LOX IMVI; read-out: pTGI (converted)) of 12 µM and a GI50 (COLO 205) of 4.57 µM. It also gave an LC50 (COLO 205) of over 100 µM, a TGI (COLO 205; read-out: pTGI (converted)) of over 100 µM and a GI50 [6] of 24 µM. The LC50 (50% net cell death) [6] was 89.1 µM, the TGI ([6]; read-out: pTGI (converted)) was 46.8 µM and the GI50 (RXF 393) was 6.31 µM. For the same compound, the CC50 (RXF 393; [7]) was over 100 µM and the TGI (RXF 393; read-out: pTGI (converted)) was 30.2 µM.

Source: ChEMBL document CHEMBL1144782, “Isoindolo[2,1-a]quinoxaline derivatives, novel potent antitumor agents with dual inhibition of tubulin polymerization and topoisomerase I” (2008)
